The values below come from ChEMBL document CHEMBL1130979, “Synthesis, X-ray crystal structure, and biological activity of FR186054, a novel, potent, orally active inhibitor of acyl-CoA:cholesterol O-acyltransferase (ACAT) bearing a pyrazole ring” (Bioorg Med Chem Lett, 1998).

Bounds are passed on as bounds.

What all share (assay type): functional
The test system of experiment [1] is Rattus norvegicus. Description: Hypocholesterolemic activity to reduce plasma total cholesterol level by 50% after dietary administration in cholesterol-fed rats. The settings on record: feed or water. In short, it runs like this:
(§1)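 Male rats (n = 4) received compound admixed in diet supplemented with 1% cholesterol and 0.5% cholic acid for 7 days. Plasma total cholesterol then measured, percent change vs control calculated. Reported as percent reduction at the dose given or as ED50 (dose lowering total cholesterol by 50%). Significance by unpaired two-tailed Student's t-test.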

The test system of experiment [2] is Rattus norvegicus. The experiment is described as follows: Hypocholesterolemic activity by administration of gavage in PEG400 as a vehicle in cholesterol-fed rats. The settings on record: po. The procedure, abridged:
(§2)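 Male rats (n = 4) made hypercholesterolemic on diet with 1% cholesterol and 0.5% cholic acid for 2 days. Compound then dissolved in PEG400 and given orally by gavage once daily in the evening for 3 days, cholesterol-enriched diet continued. Plasma total cholesterol measured; ED50 = dose lowering plasma total cholesterol by 50% of control.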

Experiment [3] has as its system Rattus norvegicus. Description: Percent reduction in total cholesterol at less than 0.1 mg/kg dose. The procedure, abridged: as §1
Experiment [4] deals with Rattus norvegicus. Description: Hypocholesterolemic activity by administration of gavage in PEG400 as a vehicle in cholesterol-fed rats. The settings on record: po. The procedure, abridged:
as §2

In experiment [5] the test system is Rattus norvegicus. Description: Percent reduction in total cholesterol at greater than 1 mg/kg dose. In short, it runs like this: as §1

Turning to `CSc1cc(C)nc(SC)c1NC(=O)N(Cc1ccccc1)Cc1cccc(-c2cc[nH]n2)c1`, the ED50 with Rattus norvegicus [1] was 0.046 mg/kg; in the experiment on Rattus norvegicus [2], 0.44 mg/kg.

Regarding `CSc1cc(C)nc(SC)c1NC(=O)N(Cc1ccc(N(C)C)cc1)Cc1cccc(-c2cc[nH]n2)c1`, in the experiment on Rattus norvegicus [3], the Reduction was determined as 61%. Also, in the experiment with Rattus norvegicus [1], the ED50 was < 0.1 mg/kg.

Consider `O=C(Nc1c(F)cc(F)cc1F)N(Cc1ccccc1)Cc1cccc(-c2cc[nH]n2)c1`, for which the results for the ED50 in the experiment on Rattus norvegicus [1] and in the experiment on Rattus norvegicus [4] were 0.096 mg/kg and 8.6 mg/kg, respectively.

In the case of `CSc1cc(C)nc(SC)c1NC(=O)N(Cc1ccc(F)cc1)Cc1cccc(-c2cc[nH]n2)c1`, the Reduction with Rattus norvegicus [3] is on record as 66%. Besides, the ED50 in the experiment with Rattus norvegicus [1] was < 0.1 mg/kg.

In turn, `Cc1cc(C)c(NC(=O)N(Cc2ccccc2)Cc2cccc(-c3cc[nH]n3)c2)c(C)c1` displayed a Reduction in the experiment on Rattus norvegicus [5] of 36%. For the same compound, the ED50 with Rattus norvegicus [1] is > 1 mg/kg.

Consider `COc1ccc(CN(Cc2cccc(-c3cc[nH]n3)c2)C(=O)Nc2c(SC)cc(C)nc2SC)cc1`, for which, in the experiment on Rattus norvegicus [3], the Reduction is on record as 81%. Besides, the ED50 in the experiment on Rattus norvegicus [1] was < 0.1 mg/kg.

Take `CCCCCCCN(Cc1ccc(CC(C)(C)C)cc1)C(=O)Nc1ccc(F)cc1F` [CL-277082]: the ED50 with Rattus norvegicus [1] came out at 5 mg/kg.
